mABHD4 FP: inhibits mouse alpha/beta hydrolase domain 4 | Q8VD66 | 370,000 compounds, 0.54% hits | purified mABHD4, FP-Rh probe fluorescence polarization | inhibition, % at 8.92 µM;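 active means inhibition exceeding the mean over every tested compound plus 3 SD, cut at about 30% in these data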;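 further: 0% = plate median of compound wells and 100% = S159A mutant with DMSO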
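system = mouse ABHD4 enzyme, wild type | medium = HEPES pH 7.0, NaCl, Pluronic buffer | also added = FP-Rh probe | incubation = Enzyme–compound pre-incubation 45 min, then probe 60 min, both 25 °C | technique = fluorescence polarization, excitation 525 nm, emission 598 nm, BODIPY TMR filters | controls = S159A mutant high control, sample median low control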
SIAE inh: blocks human sialic acid acetylesterase; Q9HAT2; SIAE FP-Rh probe binding, fluorescence polarization; inhibition, % at 9.66 µM; 370,000 compounds, 0.69% hits; AID 1053197;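 active means inhibition above a cutoff: mean of compounds within the control limits plus 3 SD of those, cut at about 17% in these data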;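 further: 0% = plate median of compound wells and 100% = probe without SIAE protein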
Target sequence (Q9HAT2 whole entry, looked up): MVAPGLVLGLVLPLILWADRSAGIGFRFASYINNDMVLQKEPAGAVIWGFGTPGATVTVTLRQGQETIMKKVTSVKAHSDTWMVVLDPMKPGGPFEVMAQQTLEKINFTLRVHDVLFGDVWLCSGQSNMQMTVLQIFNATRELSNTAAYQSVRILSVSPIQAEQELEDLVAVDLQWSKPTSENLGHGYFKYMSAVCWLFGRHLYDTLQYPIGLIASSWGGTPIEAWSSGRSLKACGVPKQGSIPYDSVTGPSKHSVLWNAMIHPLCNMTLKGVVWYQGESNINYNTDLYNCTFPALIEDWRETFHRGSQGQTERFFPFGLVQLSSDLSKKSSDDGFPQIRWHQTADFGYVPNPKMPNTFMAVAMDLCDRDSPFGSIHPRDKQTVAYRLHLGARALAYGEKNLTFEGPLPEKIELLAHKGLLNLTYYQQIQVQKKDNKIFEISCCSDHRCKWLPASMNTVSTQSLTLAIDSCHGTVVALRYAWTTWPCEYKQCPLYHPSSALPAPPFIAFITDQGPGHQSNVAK
TCR CD3 inh: inhibitors of human TCR-CD3 interaction; 360,000 compounds, 0.37% hits; TAMRA-labeled TCR probe fluorescence, biochemical; inhibition, % at 9.4 µM; in the data active means inhibition above about 19%;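 further: recombinant mutant TCR 2C K166C tagged with TAMRA read by polarization; 0% = receptor in buffer alone and 100% = receptor with positive control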
Fam108B inh: blocks mouse Fam108B hydrolase in RBBP9 counter-screen | 300,000 compounds, 0.33% hits | recombinant Fam108B, FP-Rh probe fluorescence polarization | inhibition, % at 9.51 µM;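 active means inhibition above the screen mean inhibition plus 3 SD, computed separately per campaign, cut at about 18% in these data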;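 further: inhibitors lower polarization as less probe binds the enzyme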
PME-1 primary: PME-1 (human) inhibition; Q9Y570; 320,000 compounds, 0.53% hits; recombinant PME-1, FP-Rh probe fluorescence polarization; AID 2130; inhibition, % at 5.9 µM;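 active means inhibition above the campaign mean of all compounds plus 3 SD, cut at about 26% in these data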;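 further: competitive labeling of PME-1 active site by serine hydrolase directed probe; 0% = PME-1 with DMSO and 100% = wells lacking PME-1 enzyme; inhibitors block probe labeling so polarization falls and inhibition rises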
HTRA1 inhibitor: blocks human HTRA1 serine peptidase. Q92743. recombinant HTRA1, FP-rhodamine activity-based probe, fluorescence polarization. inhibition, % at 5.96 µM. 340,000 compounds, 0.5% hits. AID 504803; in the data active means inhibition above about 36%;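 further: 0% = enzyme with DMSO and 100% = wells lacking enzyme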
An asterisk follows results filed as active; . = no result shown. This is a sample that favours compounds with a hit; in the whole collection about 1.8% have one here.

SMILES	mABHD4 FP	SIAE inh	TCR CD3 inh	Fam108B inh	PME-1 primary	HTRA1 inhibitor
O=c1nc(/C=C/c2cc([N+](=O)[O-])ccc2Cl)cc(C(F)(F)F)[nH]1	8	-5	6	8	27*	-6
CCCC(=O)OC12CCCN(C1)/C(=C/c1cccc(N(C)C)c1)C2 (configuration not stated)	9	12	.	.	.	.
O=C(N/N=C/c1c[nH]c2ccccc12)c1ccc([N+](=O)[O-])cc1Cl	.	.	.	15	26*	8
O=C(Cn1nc2ccccc2n1)N/N=C/c1cc(Cl)cc([N+](=O)[O-])c1O	9	3	56*	.	.	15
Nc1sc2c(c1C(=O)NC1CCS(=O)(=O)C1)CCCC2 (configuration not stated)	21	22*	-5	1	-3	5
Cc1ccc(NC(=O)C2CC3CCC2C3)c(C)c1 (configuration not stated)	-7	1	.	.	.	.
CC(C)NC(=S)N=Nc1c(O)[nH]c2ccc(C(C)C)cc12	23	3	3	1	29*	-5
O=c1cc(N2CCCCC2)c(-c2ccccc2)nn1Cc1c(Cl)cccc1Cl	-7	-8	2	-3	30*	-91
Cc1ccc2c(c1)C1C=CCC1C(C(=O)O)N2 (configuration not stated)	.	.	.	46*	14	.
COc1ccc(C2Nc3ccccc3C(=O)N2Cc2ccc(C)o2)cc1COc1c(C)cccc1C (configuration not stated)	-34	-5	.	.	.	.
C=CCc1cccc(/C=N/NC(=O)CNc2cccc3ccccc23)c1O	12	10	7	17	39*	21
COc1ccc(N=CC2=C(Nc3ccc(OC)cc3)c3c(C)nn(-c4ccccn4)c3CC2)cc1	.	.	.	47*	57*	.
COc1cc(C2Nc3cccc4cccc(c34)N2)ccc1O	0	54*	-10	11	27*	21
c1ccc(CC2CCN(c3nc4ccccc4n4nnnc34)CC2)cc1	3	-15	33*	2	-4	-7
O=C1c2ccccc2C(=O)N1c1cccc(-c2csc(Nc3ccc4c(c3)OCO4)n2)c1	.	.	.	21*	20	.
CCOc1cc2c(cc1/C=C/c1noc(C)c1[N+](=O)[O-])OC(C)C2 (configuration not stated)	3	-2	-8	-3	-4	-2
CCOc1ccc(/C=N/NC(=S)NC2CC3CC2C2C=CCC32)cc1 (configuration not stated)	-4	-3	-10	-1	4	.
COc1ccc(Cn2c(NC(=O)c3ccccc3)nc(Cc3ccccc3)c2Cc2ccccc2)cc1	6	-5	.	.	.	.
O=C(O)c1ccc2c(c1)C1C=CCC1C(c1cc3c(cc1Br)OCO3)N2 (configuration not stated)	-7	5	5	8	2	7
CCOc1ccccc1NC(=O)CC1Nc2cc(C)c(C)cc2NC1=O (configuration not stated)	3	2	8	6	35*	-3
COC(=O)N/N=C/c1cn(CCOc2ccc(OC)cc2)c2ccccc12	5	11	-1	0	2	1
COC(=O)c1ccccc1C(=O)c1ccc2c(c1)NC(=O)CO2	7	5	-11	3	39*	6
COc1ccc(-c2cc(-c3cc(C)ccc3O)[nH]n2)cc1	-16	-18	0	-3	13	-41
Cc1ccc([C@H]2C[C@H](n3cc(C4CC4)nn3)[C@@H](O)CN2C(=O)C2CCCCC2)cc1	-1	1	2	.	.	-4
Cc1ccc(Oc2coc3cc(OC(=O)c4cccs4)ccc3c2=O)cc1	-10	-9	4	-5	-6	70*
SMILES	mABHD4 FP	SIAE inh	TCR CD3 inh	Fam108B inh	PME-1 primary	HTRA1 inhibitor
O=C(Oc1c(CN2CCOCC2)cc(Cl)c2cccnc12)c1ccc(F)cc1	6	4	7	1	0	30
O=C(Cn1nc(C(=O)O)c2ccccc2c1=O)Nc1cccc(S(=O)(=O)N2CCCC2)c1	-5	10	-1	.	.	-7
CCCCN(CCCC)CCNC(=O)c1cn(C)c2ccc(S(=O)(=O)N(C)C3CCCCC3)cc2c1=O	-14	-10	-8	-4	66*	-4
CCOC(=O)c1sc(N/N=C/c2cc(Br)c(O)c(OC)c2)nc1C	27	12	-2	17	28*	25
Cc1cc(C)c(NC(=O)COC(=O)c2cccc3c2C(=O)c2ccccc2C3=O)c(C)c1	11	2	1	10	46*	1
N#Cc1c(N)n(CCOC(=O)c2cccc([N+](=O)[O-])c2)c2nc3ccccc3nc12	0	-3	0	0	31*	-19
O=C(OC12CCCN(C1)/C(=C/c1ccc(Cl)cc1)C2)c1ccno1 (configuration not stated)	-3	-1	.	.	.	.
CCOc1ccccc1NC(=O)CC1Nc2ccccc2NC1=O (configuration not stated)	-7	-6	14	1	8	-2
C=CCN1[C@H](C)COc2cccc(N3CCCC3)c2S1(=O)=O	2	4	.	.	.	.
C[C@H](CO)N1C[C@H](C)[C@@H](CN(C)S(=O)(=O)c2cccs2)Oc2ccc(NC(=O)Nc3ccccc3)cc2C1=O	-13	-26	-4	.	.	-22
COCCC(=O)N1CCC(Oc2ccc(C(=O)NCCc3cn[nH]c3)cc2)CC1	0	1	0	4	5	6
CC1=C(Nc2ccc(C(=O)O)cc2)C(=O)c2ccccc2C1=O	16	-3	0	2	0	2
COc1cccc(CN(C(=O)c2ccco2)C(C(=O)NC2CCCC2)c2cccnc2)c1 (configuration not stated)	-4	135*	-12	0	2	0
Cc1ccc(C=Nn2c(-c3n[nH]c4c3CCC4)n[nH]c2=S)o1	0	4	.	.	.	.
Cc1ccc(C)c(N2C(=N)S/C(=C\c3ccc(-c4ccccc4C(=O)O)o3)C2=O)c1	34*	2	-3	5	6	-13
Nc1ccccc1Sc1nc2ccccc2[nH]1	2	18*	-14	0	-3	-7
CCOC(=O)N1CC=C2C(C#N)=C(N)C(C#N)(C#N)[C@H](c3ccccc3OCC)[C@H]2C1	3	7	4	-1	27*	7
Cc1ccc(C(=O)OCC(=O)Nc2ccccc2N2CCOCC2)cc1	1	18*	-2	-1	12	-7
CCC(C)CNC(=O)CN1C(=O)C2CCCCN2C(=O)c2ccccc21 (configuration not stated)	-4	-1	.	.	.	.
N#CC1=C(N)C(C#N)(C#N)C(c2ccncc2)C2CN(C(=O)OCc3ccccc3)CC=C12 (configuration not stated)	10	1	-5	1	31*	-2

Assay outcomes as filed in PubChem.
